# Only some compounds are listed: those with a hit (about 3% of all), similar ones and a draw of the others.
# TMEM16A inh = TMEM16A chloride channel inhibitors, primary screen, cell-based, HTS | normalized B-score (activity score, 25-100; higher = stronger inhibition) at 10 µM | AID 588511, 2011 | 310,000 compounds, 1.2% hits | HEK293 TMEM16A/YFP iodide influx fluorescence, ionomycin | Anoctamin-1 (Mus musculus), Q8BHY3;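 active = ratio plate-corrected score three or more library SD toward inhibition, starting fluorescence score within five deviations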;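 also: score derived from kinetic fluorescence span divided by baseline fluorescence per well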
# ANO1 activ = TMEM16A chloride channel activators or potentiators, primary screen, cell-based, HTS; B-score at 10 µM; HEK293 TMEM16A/YFP-H148Q/I152L, iodide quench fluorescence; active compounds read low; 340,000 compounds, 0.3% hits; Anoctamin-1 (Mus musculus), Q8BHY3;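 active = fluorescence-ratio B-score plate-corrected deviation score at least 3 library SD below zero, with starting fluorescence score within 5 deviations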;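 also: channel opened by trigger with iodide after compound preincubation; score built on the fluorescence ratio of max minus min over baseline; more negative score means more quench and so TMEM16A activation or potentiation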
# FID counter = compounds displacing fluorescent DNA intercalator, primary screen, artefact control for HCV NS3 helicase inhibitor project, biochemical, FID fluorescence | AID 1845, 2009 | DNA fluorescent intercalator displacement | inhibition, % at 7.9 µM | 290,000 compounds, 0.17% hits; in the data active = inhibition above about 37%;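 also: 0% = vehicle and 100% = reference compound; higher means more ethidium bromide displaced from hairpin DNA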
# SR-BI HDL uptake = inhibitors of SR-BI mediated HDL lipid uptake, primary screen, ldlA[mSR-BI] cells, fluorescence, single point | 320,000 compounds, 0.96% hits | ldlA[mSR-BI] CHO cells, DiI-HDL uptake fluorescence, 3 h | Scavenger receptor class B member 1 (Mus musculus), Q61009 | inhibition, % at 12.5 µM;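 active = mean replicate inhibition of at least 70% and a set share of replicates each scoring 70 or more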;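 also: 0% = median of neutral control wells and 100% = median of positive control wells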
# Kir21 block = inhibitors of mouse Kir2.1 inward-rectifier potassium channel. HEK293-Kir2.1, FluxOR thallium flux fluorescence; active compounds read low. 310,000 compounds, 0.85% hits. Inward rectifier potassium channel 2 (Mus musculus), P35561. B-score at 10 µM. AID 1672, 2009;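 active = fluorescence ratio B-score at or below minus 3 SD of library scores, with starting-brightness B-score within 2 SD, cut at about -4.2 in these data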;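 also: channel flux triggered by added potassium and thallium sulfate stimulus; B-score of peak minus minimum fluorescence over baseline after thallium stimulus; more negative B-score means stronger Kir2.1 block with less thallium influx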
# SR-BI uptake up = activators of SR-BI mediated DiI-HDL uptake, primary screen, ldlA[mSR-BI] CHO cells, DiI fluorescence; 3 h; 100 = double the neutral-control signal; activation, % at 12.5 µM; 320,000 compounds, 0.096% hits; AID 504775, 2011;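 active = mean replicate activation of at least 60% and every replicate at or above 60%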;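 also: 0% = median plate neutral-control signal and 100% = twice that signal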
#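 Material: SR-BI-overexpressing, LDLR-lacking CHO cells | Dosing: Single compound concentration, delivered by pin transfer | Probe or stimulus: Labelled HDL, 10 µg/mL | Signal: Bottom-read cell fluorescence after medium removal, ex 550/em 595 nm | Schedule: 3 h, 37 °C | Evaluation: HDL uptake via cellular fluorescence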
# TMEM16A reconf = TMEM16A chloride channel inhibitors, confirmation, cell-based, re-confirmation | shares compounds with TMEM16A inh | HEK293 TMEM16A/YFP-H148Q, iodide quench fluorescence; ionomycin added to raise cell calcium | inhibition, % at 10 µM | 2,300 compounds, 39% hits | AID 652189, 2013;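 active = mean duplicate percent inhibition, scaled so buffer wells are 0 and the reference blocker 100, over three buffer SD above buffer mean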
# TMEM16A Ca cntr = calcium mobilization in TMEM16A/YFP HEK293 cells, confirmation, counter-screen for TMEM16A inhibitor project | 2,300 compounds, 2% hits | calcium response (% of ionomycin), % at 10 µM | Fluo4 calcium mobilization | shares compounds with TMEM16A inh;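 active = duplicate-averaged calcium signal over 20% of the ionomycin maximum, relative to buffer baseline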;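 also: each well's signal is peak minus trough fluorescence divided by its pre-addition baseline; 0% = buffer wells and 100% = ionomycin wells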
# YFP-HEK293 quench = iodide YFP quench changes in parental YFP-HEK293, counter-screen for TMEM16A inhibitor project, cell-based; shares compounds with TMEM16A inh; ionomycin; YFP ratio F(max-min)/F0 at 10 µM; 2,300 tested, under 10 active;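 active = yellow fluorescent protein signal ratio exceeding the buffer control mean by over 5 SD of those controls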;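 also: ratio is mean of duplicate wells from kinetic YFP trace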
# ClC-1 rat inh = ClC-1 chloride channel inhibition, selectivity assay for TMEM16A inhibitor project, cell-based, voltage-dependent ClC-1; shares compounds with TMEM16A inh; CHO ClC-1-YFP, iodide influx fluorescence quench; iodide control reads 0, buffer control 100; ratio percent, % at 10 µM; 2,300 tested, under 10 active;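 active = duplicate-mean ratio percent above the mean of iodide-only control wells, which defines zero, plus 5 of their SD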;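 also: higher percent means stronger block of ClC-1 iodide influx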
# The depositor's hits bear a star; i = inactive; . = not tested or not shown.
SMILES,TMEM16A inh,ANO1 activ,FID counter,SR-BI HDL uptake,Kir21 block,SR-BI uptake up,TMEM16A reconf,TMEM16A Ca cntr,YFP-HEK293 quench,ClC-1 rat inh
COc1cc(C(=O)Nc2ccccc2N2CCOCC2)ccc1OCC(=O)N1CCOCC1,i,i,.,38,2.1,-38,.,.,.,.
COc1ccc(-c2nc(CN3CCN(c4ccccc4OC)CC3)c(C)o2)cc1,i,i,-3,38,-0.19,-38,.,.,.,.
O=C(c1ccc(S(=O)(=O)NCc2ccco2)cc1)N1CCN(c2ccc(F)cc2)CC1,.,i,.,27,.,-27,.,.,.,.
O=S(=O)(O)c1cc(OS(=O)(=O)c2ccccc2)cc2ccccc12,i,i,-23,-27,0.74,27,.,.,.,.
Clc1ccc(-c2csc(=Nc3cccnc3)n2CCCn2ccnc2)cc1Cl,i,i,6,3,-2.7,-3,.,.,.,.
COc1ccc2c(c1)OC[C@H]1[C@H]2N2C(=O)c3cc(F)ccc3NC(=O)[C@@]2(C)[C@H]1c1ccccc1,.,i,.,56,.,-56,.,.,.,.
CC1(C)CC2CC(C)(CN2S(=O)(=O)c2ccc(N)cc2)C1 (stereo unspecified),25*,i,-14,3,-0.15,-3,i,i,-0.92,0
Cc1ccc(S(=O)(=O)N2[C@@H](c3ccc(F)cc3)C(C(=O)O)=CC[C@H]2c2ccc(Cl)cc2)cc1,25*,i,.,-21,.,21,i,i,-0.95,-14
CC(c1ccco1)N(C(=O)CSc1ccc(Br)cc1)c1ccccn1 (stereo unspecified),100*,i,-30,-10,-6.4*,10,18%*,i,-1.2,-14
Cc1nnc(N2CCC(C(=O)N3CCCCC3)CC2)c2nn(-c3ccc(Cl)cc3)c(C)c12,i,i,-1,46,0.32,-46,.,.,.,.
Cc1ccc(C(=O)N2c3ccccc3N(Cc3ccccc3)C(=O)C2(C)C)cc1,100*,i,-1,0,-0.7,0,24%*,i,-0.97,-10
CCN1CCN(CCCNC(=O)c2ccc(/C=C3/Sc4ccccc4N(Cc4ccccc4F)C3=O)cc2)CC1,i,i,26,.,1.2,.,25%*,i,-1.3,-6
COc1cc(C(=O)Nc2ccc3c(c2)Cc2ccccc2-3)cc(OC)c1OC,i,i,0,39,0.07,-39,.,.,.,.
Cc1nc(NC(=O)COC(=O)c2ccc(CO)cc2)c(Cl)cc1Cl,.,i,.,-10,.,10,.,.,.,.
COC(=O)Cn1c(O)c(N=NC(=O)CNC(=O)COc2cccc(C)c2)c2ccccc21,i,i,-20,-11,1.2,11,.,.,.,.
Cc1cc(C(F)(F)F)c(C#N)c(N2CCOCC2)n1,100*,i,0,4,.,-4,i,i,-1.2,-12
O=C(CNC(=O)c1ccccc1)NCCCSc1ccccc1,.,i,.,-16,.,16,.,.,.,.
COc1ccc(-c2csc(NC(=O)Cc3ccccc3F)n2)cc1OC,100*,i,-25,23,-1.8,-23,i,i,-0.84,0
O=C(Nc1ccc(N2CCN(C(=O)c3ccccc3F)CC2)cc1)c1cncc(Br)c1,i,i,-46,46,-0.01,-46,.,.,.,.
CCCCCCCCN1[C@@H](CC(=O)O)c2cc(C(F)(F)F)ccc2S1(=O)=O,i,i,.,-2,-0.07,2,.,.,.,.
Cc1ccnc(NC(=S)N2CCN(c3cccc(C(F)(F)F)c3)CC2)c1,25*,i,-19,30,-0.43,-30,18%*,i,-1.1,-12
O=C(C1CCN(S(=O)(=O)c2cnc[nH]2)CC1)N1CCN(c2ncccn2)CC1,100*,i,3,.,1.4,.,i,i,-1.1,-31
Cn1cc(CNC(=O)c2cc(COc3ccc4c(c3)CCCC4)on2)cn1,25*,i,-51,18,1,-18,i,i,-1.1,-8
CC1CC(C)CN(Cc2nc3c(c(=O)n(C)c(=O)n3C)n2CCN2CCOCC2)C1 (stereo unspecified),100*,i,-27,-16,0.06,16,i,i,-1.2,-4
COc1ccc(S(=O)(=O)N2CCN(c3ccc(C)cc3C)CC2)cc1OC,25*,i,-27,-4,-0.78,4,26%*,i,-0.95,-18
SMILES,TMEM16A inh,ANO1 activ,FID counter,SR-BI HDL uptake,Kir21 block,SR-BI uptake up,TMEM16A reconf,TMEM16A Ca cntr,YFP-HEK293 quench,ClC-1 rat inh
N#Cc1nc(-c2ccccc2F)oc1N1CCCCC1,i,i,-17,-15,1.4,15,.,.,.,.
Cc1ccc(NC(=S)NNC(=O)c2ccc(N3CCOCC3)c([N+](=O)[O-])c2)cc1Cl,25*,i,-12,-24,0.98,24,26%*,i,-1.1,-6
NC1=NC(=O)C(CC(=O)Nc2ccc3c(c2)OCO3)S1 (stereo unspecified),i,i,2,-4,0.54,4,.,.,.,.
CCN(CC)S(=O)(=O)c1cccc(C(=O)OCC(=O)c2ccc3c(c2)NC(=O)CO3)c1,25*,i,-2,44,-0.14,-44,i,i,-1.1,-2
Cc1ccc(NC(=O)c2c(C(F)(F)F)nn(C)c2SCc2cccc(C(F)(F)F)c2)cc1C,100*,i,-8,25,-0.1,-25,i,i,-0.98,-8
COC(=O)c1cc(OC)c(OC)cc1NC(=O)c1csc(C)c1,i,i,-39,63,0.93,-63,.,.,.,.
Cc1cc(N2CCCCC2)nc2ccccc12,i,i,0,-4,-1.1,4,.,.,.,.
O=C(Nc1cccc(C(F)(F)F)c1)c1cc[n+]([O-])cc1,100*,i,-2,.,-0.66,.,i,i,-1.2,-9
CCOC(=O)N1CCN(c2ccc(C(=O)c3ccccc3)cc2F)CC1,100*,i,-25,42,1.4,-42,23%*,i,-1.1,-9

# Bioassay records: PubChem, several laboratories
